Columns and labels:
Plasmodium falciparum = assay: Antimalarial activity against multidrug-resistant Plasmodium falciparum K1 by microculture radioisotope technique; assay type: functional, organism-based
KB = assay: Cytotoxicity against human KB cells by colorimetric method; assay type: functional, cell-based
In short: (§1)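 Colorimetric cytotoxicity read-out on four cell lines: KB (oral human epidermoid carcinoma), BC (human breast cancer), NCI-H187 (human small cell lung cancer) and Vero (African green monkey kidney […]). A reference compound was run alongside.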

NCI-H187 = assay: Cytotoxicity against human NCI-H187 cells by colorimetric method; assay type: functional, cell-based; in short: as §1
Vero = assay: Cytotoxicity against african green monkey Vero cells by colorimetric method; assay type: cell-based; conditions: Chlorocebus sabaeus; in short: as §1
[1] = Cytotoxicity against human BC cells by colorimetric method; assay type: functional, cell-based; in short: as §1

Row | Compound | IC50 (Plasmodium falciparum) [nM] | IC50 (KB) [nM] | IC50 (NCI-H187) [nM] | IC50 (Vero) [nM] | IC50 [1] [nM]
1 | C[C@H]1[C@@H](O)O[C@@H]2O[C@@]3(C)CC[C@H]4[C@H](C)CC[C@@H]1[C@@]24OO3 [ARTENIMOL] | 4.5 |  |  |  | 
2 | Cc1c2ccncc2c(C)c2c1[nH]c1ccccc12 [ELLIPTECINE] |  | 2200 | 2000 | 2100 | 1200

From ChEMBL document CHEMBL1149909, “Aurocitrin and related polyketide metabolites from the wood-decay fungus Hypocrea sp. BCC 14122” (J Nat Prod, 2008)
